The list is not random: actives were taken first. Their share in the collection is about 2.8%.
Jurkat viability: cytotoxicity toward Jurkat cells. 56,000 tested, 1.2% active. inhibition, % at 4 µM. Jurkat E6.1 viability, ATP luminescence, 48 h;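 active = inhibition above the mean inhibition of all tested compounds plus 3 SD, cut at about 28% in these data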
MT1-MMP txn act: activates MT1-MMP transcription | HT1080 MT1-MMP promoter luciferase reporter, luminescence, overnight; hits give high values | activation factor at 10 µM | 86,000 tested, 0.16% active | AID 750;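 active = activation factor of at least 2 for MT1-MMP transcription at 10 µM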
HEK293 NFkB inh: inhibitors of the PMA/ionomycin-induced NF-kB reporter in HEK293 cells | inhibition, % at 3 µM | 62,000 tested, 0.21% active | HEK-293 NF-kB luciferase reporter, luminescence;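 active = inhibition above the mean of all tested compounds plus 3 SD, cut at about 40% in these data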;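 also: 0% = stimulated DMSO wells and 100% = 10 µM reference inhibitor 5653914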
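Material: HEK-293 cells with stable firefly luciferase reporter driven by four HIV NF-kB elements / Also added: PMA plus ionomycin mix as NF-kB-activating stimulus / Compound dosing: 3 µM once, 0.30% DMSO / Times: 1 h pretreatment, 16 h stimulation, 37 °C / Signal: luminescence / Evaluation: per-plate % inhibition versus controls / Benchmarks: DMSO and 10 µM reference inhibitor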
SF1 activator: activators of human nuclear receptor SF-1; CHO-K1 Gal4-SF-1 LBD luciferase reporter; % increase over DMSO SF-1-specific signal; activation, % at 10 µM; 65,000 tested, 1.9% active; AID 522;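 active = activation above the mean activation of all tested compounds plus 3 SD, cut at about 50% in these data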
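Test system: CHO-K1 cells with Gal4–hSF-1 LBD chimera plus Gal4-driven luciferase; Input: 4,000 cells/well; Compound: 10 µM only; Times: 20 h compound treatment, 37 °C; Measured by: steady-glow luciferase luminescence, read after 15 min reagent incubation; Measure: percent activation versus DMSO; Control set: DMSO and mock-transfected background; Replicates: one test per compound.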
RORA act: activates the human nuclear receptor RORA; AID 560; 65,000 tested, 1.5% active; CHO-K1 Gal4-RORA LBD luciferase reporter, luminescence; percent increase over mock-subtracted basal signal; activation, % at 10 µM;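 active = activation above the mean of all tested compounds plus 3 SD, cut at about 49% in these data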;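 also: 0% = DMSO-treated RORA cells and 100% = added signal equal to DMSO minus mock-transfected cells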
Active calls of the source: *.

Screening c1ccc2c(c1)[nH]c1c(N3CCSCC3)ncnc12 returned MT1-MMP txn act 1.3, SF1 activator -26.6 and RORA act -42.3.
`CN(c1cccc(NC(=O)Nc2cccc(Cl)c2)c1)S(C)(=O)=O` gave Jurkat viability 20.1, MT1-MMP txn act 1.5, HEK293 NFkB inh -6.9, SF1 activator 47.8 and RORA act 38.0.
`O=C(c1cccc(F)c1)N1CCN(c2cccc(Cl)c2)CC1` gave Jurkat viability 79.5*, MT1-MMP txn act 1.1, HEK293 NFkB inh 2.2, SF1 activator 7.3 and RORA act 12.2.
CC(C)C[C@H](NC(=O)N1CCN(c2ccccc2)CC1)C(=O)O was read as Jurkat viability -5.6, MT1-MMP txn act 1.1, HEK293 NFkB inh 8.8, SF1 activator 9.4 and RORA act -0.1.
COc1cc(Cn2c(-c3nonc3N)nc3ccccc32)ccc1C was read as Jurkat viability 30.7*, MT1-MMP txn act 1.2, HEK293 NFkB inh 22.8, SF1 activator 25.6 and RORA act 2.6.
N#Cc1c(/N=C/N2CCOCC2)sc2c1CCCCC2 was read as Jurkat viability -5.5, MT1-MMP txn act 1.3, HEK293 NFkB inh -46.3, SF1 activator 83.2* and RORA act 90.8*.
O=C1c2ccccc2S(=O)(=O)N1CC1CC(c2ccccc2)=NO1 (centres undefined) was read as Jurkat viability 3.3, MT1-MMP txn act 1.8, HEK293 NFkB inh -16.3, SF1 activator 30.4 and RORA act 49.2*.
`c1ccc(-c2c3ccccc3nc3[nH]c4ccccc4c23)cc1` gave MT1-MMP txn act 1.1.
For COc1ccc(CNCC(=O)Nc2cc(C)nn2-c2nc(C)cc(C)n2)cc1OC the results were MT1-MMP txn act 1.2, HEK293 NFkB inh 8.7, SF1 activator 13.2 and RORA act 22.0.
For CS(=O)(=O)N1CCc2cc(-c3csc(NC(=O)Cc4ccccc4)n3)ccc21 the results were MT1-MMP txn act 1.1.
c1ccc(C(c2ccccc2)N2CCN(c3nc4ccccc4n4cnnc34)CC2)cc1 was read as MT1-MMP txn act 1.1.
For COc1cc(-c2nnc3n2N=C(c2ccccc2)CS3)cc(OC)c1OC the results were Jurkat viability 51.5*, MT1-MMP txn act 0.5, HEK293 NFkB inh 34.7, SF1 activator 25.1 and RORA act 31.2.
Cc1sc2nc3n(c(=O)c2c1C)Cc1ccccc1-3 was read as Jurkat viability -2.1, MT1-MMP txn act 1.9, HEK293 NFkB inh -30.2, SF1 activator 56.1* and RORA act 73.2*.
`CCOC(=O)C1C(=O)C(C(C)=O)C(=O)CC1CC(C)SCC` (centres undefined) gave MT1-MMP txn act 1.1.
O=S1(=O)N=C(Nc2nc3c(s2)CCCC3)c2ccccc21 was read as Jurkat viability 6.4, MT1-MMP txn act 1.2, HEK293 NFkB inh -67.1, SF1 activator 51.3* and RORA act 95.8*.
CCC(C)c1ccc(NC(=O)C2CCCN(c3ncccn3)C2)cc1 (centres undefined) was read as Jurkat viability 61.3*, MT1-MMP txn act 1.3, HEK293 NFkB inh 7.6, SF1 activator 72.3* and RORA act 75.7*.
O=C(NC12CC3CC(CC(C3)C1)C2)N1CCC(n2nnc3ccccc32)CC1 was read as Jurkat viability 4.0, MT1-MMP txn act 1.1, HEK293 NFkB inh 12.4, SF1 activator -6.3 and RORA act -4.3.
`COc1ccc2oc(C(=O)c3ccccc3)c(N)c2c1` gave MT1-MMP txn act 2.1*.
For O=C(CN1CCC(c2nc3ccccc3s2)CC1)NCc1cccs1 the results were Jurkat viability 27.8*, MT1-MMP txn act 1.2, HEK293 NFkB inh 10.0, SF1 activator 4.6 and RORA act 2.2.
`Cc1cccc2sc(NC(=O)c3ccc(Cl)s3)nc12` gave Jurkat viability 4.5, MT1-MMP txn act 1.7, HEK293 NFkB inh -10.6, SF1 activator 49.8* and RORA act 22.7.
`CC1=CS(=O)(=O)CC1Sc1ncn[nH]1` (centres undefined) gave MT1-MMP txn act 1.
For COc1ccc2c(c1)Cc1sc(NC(=O)c3ccco3)nc1-2 the results were MT1-MMP txn act 1.8.

Screening results as filed in PubChem BioAssay.
